According to publication PMC3607822 (The Journal of General Physiology, 2013):
Positions count from the first letter of the chain named.

What was measured:
[1] = target: T1, CNGA3 C7K/R-A (K624A, K629A, R643A, R646A, K657A, K659A, R661A) channels (Homo sapiens, UniProt Q16281, K624A/K629A/K657A/K659A/R643A/R646A/R661A); test: Inside-out patch clamp, CNGA3 C7K/R-A; format: biochemical
T1 sequence (Q16281 1-694 K624A/K629A/R643A/R646A/K657A/K659A/R661A): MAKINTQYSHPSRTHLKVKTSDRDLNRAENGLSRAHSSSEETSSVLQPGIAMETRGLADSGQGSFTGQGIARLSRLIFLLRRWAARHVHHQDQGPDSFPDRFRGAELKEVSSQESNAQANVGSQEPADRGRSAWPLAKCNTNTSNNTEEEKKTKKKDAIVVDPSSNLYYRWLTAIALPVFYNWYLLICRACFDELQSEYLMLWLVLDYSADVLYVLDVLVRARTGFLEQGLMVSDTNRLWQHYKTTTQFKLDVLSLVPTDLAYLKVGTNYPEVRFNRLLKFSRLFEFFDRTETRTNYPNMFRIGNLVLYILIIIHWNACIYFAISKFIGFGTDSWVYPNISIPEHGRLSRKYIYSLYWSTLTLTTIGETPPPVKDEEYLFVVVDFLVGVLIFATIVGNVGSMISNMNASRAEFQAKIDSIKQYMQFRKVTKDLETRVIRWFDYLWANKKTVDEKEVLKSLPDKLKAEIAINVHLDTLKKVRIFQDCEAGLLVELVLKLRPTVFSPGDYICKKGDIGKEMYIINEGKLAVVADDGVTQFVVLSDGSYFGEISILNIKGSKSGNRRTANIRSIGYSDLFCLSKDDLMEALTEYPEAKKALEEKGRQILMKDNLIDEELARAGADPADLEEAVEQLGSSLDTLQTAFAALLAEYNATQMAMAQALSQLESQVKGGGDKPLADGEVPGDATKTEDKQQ

[2] = target: T2, CNGA3 RR-EE (R643E, R646E) channels (Homo sapiens, UniProt Q16281, R643E/R646E); test: Inside-out patch clamp, CNGA3 RR-EE; format: biochemical
T2 sequence (Q16281 1-694 R643E/R646E): T1 sequence (Q16281 1-694 K624A/K629A/R643A/R646A/K657A/K659A/R661A) with A624K, A629K, A643E, A646E, A657K, A659K, A661R

[3] = target: CNGA3 ΔN (2-156), 613X channels (Homo sapiens, UniProt Q16281); test: Inside-out patch clamp, CNGA3 ΔN; format: biochemical
[4] = target: CNGA3 N7R-A (R72A, R75A, R81A, R82A, R86A, R101A, R103A) channels (Homo sapiens, UniProt Q16281, R101A/R103A/R72A/R75A/R81A/R82A/R86A); test: Inside-out patch clamp, CNGA3 N7R-A; format: biochemical
[5] = target: CNGA3 N5R-A, 613X channels (Homo sapiens, UniProt Q16281, R72A/R75A/R81A/R82A/R86A); test: Inside-out patch clamp, CNGA3 N5R-A, 613X; format: biochemical
A2ΔN+B3 channels = A2ΔN+B3 channels (UniProt Q00195+Q9NQW8, DEL61-90); test: Inside-out patch clamp, A2ΔN+B3; format: biochemical, rat, human; conditions: 1 µM PIP3
Summary of the method: (§1)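 Subunit cRNAs (~20 ng, B in excess over A) injected into stage IV Xenopus oocytes; inside-out patches 2–7 d later, 20–22°C, symmetric 130 mM NaCl, 0.2 mM EDTA, 3 mM Hepes pH 7.2. Heteromer formation checked by 25 µM l-cis-diltiazem with 1 mM cGMP. diC8 phosphoinositides applied intracellularly in phosphatase-inhibitor cocktail. cGMP dose–response at +80 mV, leak-subtracted, Hill fit before/after for K1/2; mean ± SEM.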

A2ΔN+B1 channels = A2ΔN+B1 channels (UniProt Q00195+Q14028, DEL61-90); test: Inside-out patch clamp, A2ΔN+B1; format: biochemical, rat, human; conditions: 1 µM PIP3
Summary of the method: as §1

[6] = target: wild-type CNGA2 with CNGB3 channels (UniProt Q00195+Q9NQW8); test: Inside-out patch clamp, CNGA2 with CNGB3; format: biochemical, rat, human; conditions: 1 µM PIP3
Summary of the method: as §1

[7] = target: CNGA3 with CNGB1 channels (Homo sapiens, UniProt Q14028+Q16281); test: Inside-out patch clamp, CNGA3 with CNGB1; format: biochemical; conditions: 1 µM PIP3
Summary of the method: as §1

[8] = read-out: K1/2 cGMP, +80 mV, no PIPn

In the case of `Nc1nc2c(ncn2[C@@H]2O[C@@H]3COP(=O)(O)O[C@H]3[C@H]2O)c(=O)[nH]1` [cGMP, cyclic guanosine monophosphate], the Hill coefficient ([1]; cGMP activation) is reported as 2.00 ± 0.00 (6), the EC50 [1, 8] is reported as 9.37 ± 0.29 µM and the “Po max cGMP” value ([1]; saturating cGMP) is reported as 0.92 ± 0.01 (4). The Hill coefficient ([2]; cGMP activation) was 1.95 ± 0.05 (4), the EC50 [2, 8] was 8.29 ± 0.47 µM and the “Po max cGMP” value ([2]; saturating cGMP) was 0.93 ± 0.03 (4). The Hill coefficient ([3]; cGMP activation) was 1.66 ± 0.10 (6), the EC50 [3, 8] was 15.8 ± 2.8 µM and the Hill coefficient ([4]; cGMP activation) was 1.59 ± 0.18 (4). For the same molecule, the EC50 [4, 8] was 8.89 ± 1.15 µM, the Hill coefficient ([5]; cGMP activation) was 1.71 ± 0.05 (8) and the EC50 [5, 8] was 16.7 ± 0.98 µM.
“phosphatidylinositol (3,4,5)-trisphosphate [PIP3]” was tested, and the “regulation of K1/2 cGMP by PIP3” value (A2ΔN+B3 channels) was “insensitive to regulation by PIP3”, the “regulation of K1/2 cGMP by PIP3” value (A2ΔN+B1 channels) was “insensitive to regulation by PIP3” and the “regulation of K1/2 cGMP by PIP3” value [6] was “PIP3-sensitive”. For the same molecule, the “regulation of K1/2 cGMP by PIP3” value [7] was “PIP3-sensitive”.
